In assay [1] the target is Histamine H3 receptor (Rattus norvegicus) (UniProt Q9QYN8). Nature of the assay: (§1) In vitro antagonist potency at Histamine H3 receptor measured as K+-evoked [3H]histamine release from synaptosomes of rat cerebral cortex. Format: functional, subcellular. The settings on record: Brain. The method, boiled down:
(§2)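 Rat cerebral cortex synaptosomes; [³H]histamine release evoked by K⁺ depolarization; antagonist activity measured at least in triplicate, per Garbarg et al.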

The target of assay [2] is Histamine H2 receptor (Cavia porcellus) (UniProt P47747). Nature of the assay: Compound was tested in vitro for its Histamine H2 receptor activity on guinea pig atrium. Format: functional, tissue-based. The following applies: Cardiac atrium.
Assay [3] has as its target Histamine H3 receptor (Mus musculus) (UniProt P58406). Kind of assay: In vivo antagonist activity at Histamine H3 receptor was screened by measuring the effect on brain histamine turnover after oral application to mice. Format: functional, organism-based. The method, boiled down: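 Swiss mice dosed orally; in vivo H3 antagonist activity tested at least in triplicate, per Garbarg et al.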

In assay [4] the target is Histamine H1 receptor (Cavia porcellus) (UniProt P31389). Nature of the assay: Compound was tested in vitro for its Histamine H1 receptor activity on guinea pig ileum. The assay is classed as functional, tissue-based.
For assay [5] the target is unchanged. Nature of the assay: Compound was tested in vitro for its Histamine H1 receptor activity on guinea pig ileum. The assay is classed as functional, tissue-based.
Assay [6] has as its target Histamine H3 receptor (Rattus norvegicus, UniProt Q9QYN8). The assay is described as §1. The assay is classed as functional, subcellular, Brain. The method, boiled down:
as §2

Data on eight compounds can be found in ChEMBL document CHEMBL1131146, “4-Alkynylphenyl imidazolylpropyl ethers as selective histamine H3-receptor antagonists with high oral central nervous system activity” (J Med Chem, 1998).

One may read the ED50 as the dose at which the effect has come halfway, by size or by number of responders. Read a low ED50 as an effect at a small dose. Usually Ki stands for a measure of affinity in units of concentration, obtained from inhibition or displacement. A higher Ki goes with weaker binding.

Sequence of Histamine H3 receptor (Rattus norvegicus) (Q9QYN8 whole entry): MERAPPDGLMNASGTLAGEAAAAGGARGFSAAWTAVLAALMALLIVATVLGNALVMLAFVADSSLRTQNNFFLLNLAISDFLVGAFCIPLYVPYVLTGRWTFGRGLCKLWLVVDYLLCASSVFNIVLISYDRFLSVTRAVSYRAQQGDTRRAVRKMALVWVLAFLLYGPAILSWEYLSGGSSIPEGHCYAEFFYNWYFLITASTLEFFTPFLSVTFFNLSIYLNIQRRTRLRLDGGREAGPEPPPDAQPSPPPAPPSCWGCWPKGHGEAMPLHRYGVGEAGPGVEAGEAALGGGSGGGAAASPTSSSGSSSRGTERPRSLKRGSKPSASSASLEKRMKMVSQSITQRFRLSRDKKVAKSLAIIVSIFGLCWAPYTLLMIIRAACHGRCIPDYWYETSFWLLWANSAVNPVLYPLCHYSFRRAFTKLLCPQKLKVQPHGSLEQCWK
Sequence of Histamine H3 receptor (Q9QYN8 whole entry): as above
Sequence of Histamine H2 receptor (Cavia porcellus) (P47747 whole entry): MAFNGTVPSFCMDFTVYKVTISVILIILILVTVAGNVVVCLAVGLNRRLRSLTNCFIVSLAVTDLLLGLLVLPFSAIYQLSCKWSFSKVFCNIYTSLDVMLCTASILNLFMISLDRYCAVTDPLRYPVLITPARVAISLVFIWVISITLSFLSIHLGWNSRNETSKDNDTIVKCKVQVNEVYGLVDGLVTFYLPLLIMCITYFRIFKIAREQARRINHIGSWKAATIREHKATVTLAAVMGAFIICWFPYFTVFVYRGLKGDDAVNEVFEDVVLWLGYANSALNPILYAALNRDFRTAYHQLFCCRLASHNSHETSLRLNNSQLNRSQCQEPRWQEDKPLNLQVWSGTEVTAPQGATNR
Sequence of Histamine H1 receptor (Cavia porcellus) (P31389 whole entry): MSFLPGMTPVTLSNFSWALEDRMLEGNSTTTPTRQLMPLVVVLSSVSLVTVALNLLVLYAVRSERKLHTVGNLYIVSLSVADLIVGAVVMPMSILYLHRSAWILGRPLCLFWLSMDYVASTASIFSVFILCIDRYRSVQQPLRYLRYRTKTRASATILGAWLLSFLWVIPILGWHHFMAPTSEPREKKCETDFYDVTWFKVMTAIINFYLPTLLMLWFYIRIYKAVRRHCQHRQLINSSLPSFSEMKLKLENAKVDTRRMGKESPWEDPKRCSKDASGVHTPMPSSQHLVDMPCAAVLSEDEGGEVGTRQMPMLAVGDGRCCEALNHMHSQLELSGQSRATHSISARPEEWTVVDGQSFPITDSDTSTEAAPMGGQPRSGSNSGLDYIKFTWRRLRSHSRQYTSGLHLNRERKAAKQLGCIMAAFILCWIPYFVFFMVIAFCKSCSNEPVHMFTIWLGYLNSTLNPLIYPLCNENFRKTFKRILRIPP
Sequence of Histamine H3 receptor (Mus musculus) (P58406 whole entry): as the sequence (Q9QYN8 whole entry) above, with T15A, A286T, A290G, R387H, I389V counted along it

Take `CC(C)(C)C#Cc1ccc(OCCCc2c[nH]cn2)cc1`: the -Log K in assay [1] was 6.9; in assay [2] it was under 4.6; in assay [4], under 5.6. It took a dose of 2.2 mg/kg to reach the 50% effect level in assay [3] (ED50).
With `C#Cc1ccc(OCCCc2c[nH]cn2)cc1`, the results for the -Log K in assay [1], in assay [2] and in assay [5] were 8.6, under 4.8 and under 5.5, respectively. This compound had an ED50 in assay [3] of 0.12 mg/kg.
On to `CC(C)(C)C#Cc1ccc(OCCCc2cnc[nH]2)cc1`, for which the affinity in assay [6] corresponds to a Ki of 123 nM. This counts as sub-micromolar.
The compound `CCCC#Cc1ccc(OCCCc2cnc[nH]2)cc1` gave a Ki in assay [6] of 140 nM. The Ki values of the last two compounds are within 1.5-fold of each other.
Consider `CC#Cc1ccc(OCCCc2c[nH]cn2)cc1`, for which the values for the -Log K in assay [1], in assay [2] and in assay [4] were 8.1, under 4.7 and under 5, respectively. The Ki in assay [6] is 7.5 nM. In assay [3], this compound yielded an ED50 of 1.3 mg/kg.
With `CCCC#Cc1ccc(OCCCc2c[nH]cn2)cc1`, the -Log K in assay [1] is 6.9; in assay [2], under 4.7; in assay [4], under 5.9. The 50% effective dose (ED50) in assay [3] worked out at 2.2 mg/kg.
With `C#Cc1ccc(OCCCc2cnc[nH]2)cc1`, the affinity in assay [6], expressed as Ki, was 2.3 nM.
In the case of `C[Si](C)(C)C#Cc1ccc(OCCCc2c[nH]cn2)cc1`, the -Log K is 7.4 in assay [1], under 4.6 in assay [2] and under 5 in assay [5]. Moreover, in assay [6], the affinity corresponds to a Ki of 36 nM. Also, the ED50 in assay [3] came to 1.1 mg/kg.
